In paper PMC4316201 (Gastroenterology, 2014):

Columns and labels:
[1] = Plasma total GLP-2 concentration after subcutaneous GLP-2; assay type: in vivo, human beings; conditions: 1500 μg of GLP-2 subcutaneously
In short: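 Plasma total GLP-2 was measured during the study A visits in healthy men (randomized, single-blind crossover, visits 4 weeks apart). After an overnight fast, subjects received nasoduodenal formula feeding under a pancreatic clamp, then a single subcutaneous GLP-2 dose (1500 ug) or placebo at 9 AM. Sampling continued over the kinetic study.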

healthy men [2] = assay type: in vivo, human beings; conditions: study A
In short: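 Six healthy normoglycemic, normolipidemic men took part in a randomized, single-blind crossover (visits 4 weeks apart). After an overnight fast, liquid mixed-macronutrient formula was infused nasoduodenally for 15 h from 4 AM. A pancreatic clamp (somatostatin, insulin, glucagon, growth hormone) started at 7 AM. At 9 AM came primed constant d3-leucine for 10 h plus s.c. GLP-2 1500 ug or placebo. AUC covered the first 3 h. Multicompartmental modelling gave FCR.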

human beings [3] = conditions: intravenous infusion of native GLP-2, human beings; cited from earlier work
healthy men [4] = assay type: in vivo, human beings; conditions: study B
In short: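 Six healthy men were studied in a randomized, single-blind crossover (visits 4 weeks apart). At 7 am they drank a liquid meal containing 120,000 IU retinyl palmitate, with no food thereafter. At 2 pm (T = 0, 7 h post-meal) they received s.c. GLP-2 1500 mcg or placebo, with blood sampled for 3 h. TRL TG, retinyl palmitate and apoB-48 were measured. Incremental AUC over 0–3 h used the T = 0 concentration as baseline.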

human beings [5] = conditions: cited from earlier work
[6] = GLP-2 1500 μg s.c. single dose, n = 6, vs placebo P = .03
[7] = GLP-2 1500 μg s.c., n = 6, vs placebo P = .02
[8] = GLP-2 1500 mcg s.c. 7 h after meal, N = 6, vs placebo P = .002

Compound: glucagon-like peptide-2 [GLP-2]
- GLP-2 concentration at 4 hours relative to the level at 2 hours [1]: approximately half
- plasma total GLP-2 concentration compared with placebo ([1]; 2 and 4 hours after administration): significantly increased
- plasma TG area under the concentration curve in the first 3 hours (AUC0-3) (healthy men [2]; [6]): 3.1 ± 0.4 mmol/L/h
- plasma TG peak concentration at 1 hour (healthy men [2]; [6]): 1.23 ± 0.20 mmol/L
- TRL apoB-48 AUC0-3 (healthy men [2]; [7]): 19.3 ± 5.0 mg/L/h
- TRL apoB-48 peak concentration 1 hour after administration (healthy men [2]; [7]): 9.5 ± 2.6 mg/L
- TRL TG peak concentration at 1 hour (healthy men [2]; GLP-2 1500 μg s.c., n = 6, vs placebo P = .15): 0.79 ± 0.09 mmol/L
- TRL TG AUC0-3 (healthy men [2]; GLP-2 1500 μg s.c., n = 6, vs placebo P = .24): 1.9 ± 0.2 mmol/L/h
- TRL apoB-100 mean concentration for the 10-hour kinetics study (healthy men [2]; GLP-2 1500 μg s.c., n = 6, vs placebo P = .5): 74.8 ± 7.4 mg/L
- TRL apoB-100 AUC0-3 (healthy men [2]; GLP-2 1500 μg s.c., n = 6, vs placebo P = .95): 216 ± 21.9 mg/L/h
- mean plasma glucagon concentration (healthy men [2]; GLP-2 1500 μg s.c., pancreatic clamp, vs placebo P = .01): 143.3 ± 14.2 pg/mL
- mean plasma glucose concentration (healthy men [2]; GLP-2 1500 μg s.c., pancreatic clamp, vs placebo P = .049): 8.7 ± 0.3 mmol/L
- plasma FFA concentration, GLP-2 vs placebo (healthy men [2]; during kinetic study): no significant difference
- plasma insulin concentration, GLP-2 vs placebo (healthy men [2]; during kinetic study): no significant difference
- effect on postprandial plasma TG and free fatty acid (FFA) concentrations (human beings [3]): increase
- plasma glucose concentration, GLP-2 vs placebo (healthy men [4]): no significant difference
- TRL TG iAUC0-3 (healthy men [4]; [8]): 0.28 ± 0.16 mmol/L/h
- TRL retinyl palmitate iAUC0-3 (healthy men [4]; [8]): 0.86 ± 0.21 µmol/L/h
- chylomicron (Sf > 400) retinyl palmitate peak concentration at 60 minutes (healthy men [4]; GLP-2 1500 mcg s.c. 7 h after meal, n = 5, vs placebo P = .003): 0.38 ± 0.06 µmol/L
- TRL apoB-48 iAUC0-3 (healthy men [4]; GLP-2 1500 mcg s.c. 7 h after meal, n = 6, vs placebo P = .04): 1.45 ± 1.72 mg/L/h
- TRL TG peak increment (healthy men [4]; GLP-2 1500 mcg s.c. 7 h after meal, vs placebo P = .003): 0.42 ± 0.11
- TRL apoB-48 peak increment (healthy men [4]; GLP-2 1500 mcg s.c. 7 h after meal, vs placebo P = .006): 2.1 ± 0.8

Compound: exenatide
- effect on chylomicron secretion in human beings (human beings [5]): reduces chylomicron secretion

Compound: N[C@@H](CC(=O)N1CCn2c(nnc2C(F)(F)F)C1)Cc1cc(F)c(F)cc1F [sitagliptin]
- effect on chylomicron production in human beings (human beings [5]; acute): acutely reduces chylomicron production
